Measurements published in ChEMBL document CHEMBL1156382, “New steroidal alkaloids from an undescribed sponge of the genus Corticium” (2001).
Values after ≈ are worked out from the molar mass of the structure shown. Active and inactive are the calls of the source. The calls are words filed in the database; no cut-off is given here.

Legend:
[1] = tested on: Candida albicans; assay: Antifungal activity against Candida albicans at 25 ug/disk by paper disk method; type: functional; conditions: read-out: IZ
Summary of the method: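 Paper disk diffusion against Candida albicans with 25 µg loaded per disk; read-out is the diameter of the clear zone of inhibition, in mm.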

[2] = tested on: K562; assay: Cytotoxicity against human K562 cells; type: functional; conditions: read-out: LC50 (the source's name)
[3] = tested on: Nucleic Acid; assay: Induction of Escherichia coli double stranded DNA cleavage at 10 ug/20 mL by gel electrophoresis; type: nucleic-acid assay
Summary of the method: (§1)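 Nucleic acids (double-stranded DNA and 16S rRNA) were isolated from E. coli and exposed to compound at 10 µg/20 mL; cleavage was scored by gel electrophoresis.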

[4] = tested on: Nucleic Acid; assay: Induction of Escherichia coli 16S rRNA cleavage at 10 ug/20 mL by gel electrophoresis; type: nucleic-acid assay; summary of the method: as §1

| Structure (SMILES) | zone of inhibition at 25 µg/disc [1] | CC50 [2] | Activity [3] | Activity [4] |
| --- | --- | --- | --- | --- |
| CC(C)=C1CC[N+]([O-])=C1C[C@@H](C)[C@H]1CC[C@H]2C3=CC[C@H]4[C@@H](O)[C@@H](N(C)C)CC[C@]4(C)[C@H]3CC[C@]12C [PLAKINAMINE E] | 12 mm | 0.2 µg/mL (≈ 0.414 µM) | Active | Active |
| CC(C)=C1CCN=C1C[C@@H](C)[C@H]1CC[C@H]2C3=CC[C@H]4C(=O)[C@@H](N(C)C)CC[C@]4(C)[C@H]3CC[C@]12C [PLAKINAMINE F] | 8 mm | 1.3 µg/mL (≈ 2.8 µM) | inactive | inactive |
| CC(C)=C1CCN=C1C[C@@H](C)[C@H]1CC[C@H]2C3=CC[C@H]4[C@@H](O)[C@@H](N(C)C)CC[C@]4(C)[C@H]3CC[C@]12C [LOKYSTEROLAMINE A] | 9 mm | 0.9 µg/mL (≈ 1.93 µM) | inactive | inactive |
